A selection: hits, their analogues and other compounds. The true share with any hit is near 4.3%.
HTR2A ag: mouse Htr2a agonists via beta-arrestin recruitment, primary screen, cell-based, luminescence. 5-hydroxytryptamine receptor 2A (Mus musculus), P35363. CHO-K1 mHTR2A beta-arrestin complementation; percent of 30 µM serotonin response. activation, % at 7.6 µM. hit rate 0.66% among 360,000. AID 624169, 2012;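 active = activation above a run cutoff, the mean activation of all tested compounds plus 3 SD, cut at about 14% in these data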;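 also: 0% = plate median of compound wells and 100% = 30 µM serotonin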
Target sequence (P35363 whole entry, looked up): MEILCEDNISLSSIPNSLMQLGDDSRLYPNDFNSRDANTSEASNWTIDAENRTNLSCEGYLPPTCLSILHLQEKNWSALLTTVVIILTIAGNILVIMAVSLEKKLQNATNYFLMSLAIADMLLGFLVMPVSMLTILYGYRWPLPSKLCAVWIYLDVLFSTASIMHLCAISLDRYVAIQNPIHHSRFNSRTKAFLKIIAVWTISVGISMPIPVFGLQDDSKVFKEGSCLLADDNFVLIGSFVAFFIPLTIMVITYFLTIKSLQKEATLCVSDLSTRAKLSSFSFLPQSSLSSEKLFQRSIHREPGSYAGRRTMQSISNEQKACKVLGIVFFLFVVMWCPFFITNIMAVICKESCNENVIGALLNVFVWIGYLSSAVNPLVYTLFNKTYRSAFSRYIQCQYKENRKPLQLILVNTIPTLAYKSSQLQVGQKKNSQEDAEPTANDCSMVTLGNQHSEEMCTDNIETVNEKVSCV
TAAR1 ag: human TAAR1 agonists, primary screen, Fluo-8 calcium fluorescence, CHO RD-HGA16 cells | vehicle wells 0%, saturating PEA agonist 100% | activation, % at 3 µM | Trace amine-associated receptor 1 (Homo sapiens), Q96RJ0 | hit rate 0.99% among 360,000 | AID 624467, 2012;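 active = activation above the mean activation of all test compounds in the run plus 3 SD, cut at about 38% in these data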
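Repeats: no replicates (n 1) | Material: CHO-derived RD-HGA16 cells with stable Gα16 and human TAAR1 | Technique: Kinetic Fluo-8 calcium fluorescence | Schedule: 17-24 h seeding, 75 min 37 °C dye, 30 min RT | Evaluation: % activation from peak over basal fluorescence ratio, DMSO-to-PEA scaled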
MC4R barr agon: MC4R agonists recruiting beta-arrestin, primary screen, cell-based, luminescence, agonist arm of biased-ligand search | U2OS MC4R beta-arrestin complementation; percent of melanotan II response, DMSO zero | hit rate 0.98% among 360,000 | activation, % at 8.9 µM | AID 540308, 2011 | Melanocortin receptor 4 (Homo sapiens), P32245;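 active = activation above a per-plate cutoff, the mean activation of sample wells on that plate plus 3 SD, cut at about 8% in these data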
TAAR1 antag: human TAAR1 antagonists, primary screen, Fluo-8 calcium fluorescence, CHO RD-HGA16 cells. inhibition, % at 3 µM. antagonist. hit rate 1.5% among 360,000. AID 624466, 2012;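 active = inhibition above a per-plate cutoff, the mean inhibition of test compounds on that plate plus 3 SD, cut at about 49% in these data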;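 also: 0% = DMSO plus EC80 beta-PEA response and 100% = DMSO alone without agonist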
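Test system: CHO RD-HGA16 cells bearing hTAAR1 | Reagent: β-PEA, EC80 | Compound dosing: 3 µM, single point | Schedule: Dye loading 75 min at 37 °C, then 30 min room temperature | Signal: Calcium fluorescence with Fluo-8 | Evaluation: Percent inhibition of PEA-evoked calcium signal, max/basal emission ratio | Control set: DMSO-only wells and EC80 β-PEA-stimulated wells | Repeats: Singlicate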
Beta2AR agonist: beta2AR agonists driving receptor internalization, primary screen, cell-based, FAP fluorogen, flow cytometry; hit rate 0.43% among 340,000; Am2.2-beta2AR cells; Beta-2 adrenergic receptor (Homo sapiens), P07550; response, % (no concentration beside the values);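 active = response above a set limit, near 3 SD of response in nonfluorescent compounds, cut at about 42% in these data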
MC4R antagonist: MC4R antagonists of cAMP signaling, primary screen, cell-based, TR-FRET, antagonist arm of biased-ligand search; MC4R-expressing cells, MTII-stimulated cAMP, LANCE TR-FRET; Melanocortin receptor 4 (Homo sapiens), P32245; AID 540295, 2011; hit rate 0.48% among 360,000; inhibition, % at 6.5 µM;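 active = inhibition above its plate's cutoff, the mean of tested wells on that plate plus 3 SD, cut at about 29% in these data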;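 also: 0% = Melanotan II alone and 100% = Melanotan II plus saturating MCL0020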
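Assay system: U2OS-MC4R stable cell line; Also added: Melanotan II; Technique: Eu-cAMP/anti-cAMP TR-FRET, emission 671 nm; Times: 30-min compound, 1-h challenge, 1-h detection, room temperature.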
MC4R barr ag: MC4R beta-arrestin agonists, retest, confirmation, cell-based, luminescence, U2OS | shares compounds with MC4R barr agon | U2OS MC4R beta-arrestin recruitment; scaled DMSO 0%, Melanotan II 100% | activation, % at 8.9 µM | hit rate 31% among 2,400 | AID 602192, 2012;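 active = mean activation across replicates above the hit cutoff set in the earlier primary screen, cut at about 8% in these data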
MOR-DOR barr ag: agonists of MOR-DOR heterodimerization, counter-screen for MC4R biased agonist project, cell-based, luminescence; U2OS PathHunter beta-arrestin, beta-gal luminescence; percent of deltorphin B response, DMSO zero; shares compounds with MC4R barr agon; hit rate 5.8% among 2,400; AID 602194, 2012; activation, % at 9.2 µM;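 active = mean activation across replicates exceeds the hit threshold derived in the earlier primary screen, cut at about 18% in these data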;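 also: 100% = deltorphin B at 0.9 µM final and 0% = DMSO alone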
The depositor's hits bear a star; . = not tested or not shown.

SMILES	HTR2A ag	TAAR1 ag	MC4R barr agon	TAAR1 antag	Beta2AR agonist	MC4R antagonist	MC4R barr ag	MOR-DOR barr ag
O=C1COc2ccc(S(=O)(=O)N3CCN(c4cccc(Cl)c4)CC3)cc2N1	5.1	0.0	9.6*	-12.2	3.8	-1.1	3.6	9.5
CCC(C)c1ccc2oc(-c3ccc(NC(=O)Cn4cnc5c(=O)n(C)c(=O)n(C)c54)cc3)nc2c1 (centres undefined)	-2.8	2.8	14.1*	1.0	0.3	23.8	8.6*	.
NCCCC[C@@H](C(=O)NCCCCCCCCCCC(=O)N1CCNCC1)n1cc(CCO)nn1	-5.5	11.0	-1.2	-4.6	-2.6	2.4	.	.
O=C(COC(=O)/C=C/c1cccc(Br)c1)Nc1ccc(Cl)cn1	-3.9	0.1	1.5	-7.2	.	5.7	.	.
O=C1Nc2cnc(Cl)nc2Nc2ccc(Cl)cc21	.	1.1	.	2.5	.	.	.	.
O=C(OCC(=O)N1CCN(C(=O)c2ccco2)CC1)c1cc(-c2ccc(Cl)c(Cl)c2Cl)nc2ccccc12	1.8	6.4	11.1*	16.0	-1.0	-1.6	5.2	2.9
Nc1sc(Cc2ccccc2)cc1C(=O)c1c(-c2ccccc2)[nH]c2ccccc12	0.8	0.9	.	13.1	.	.	.	.
C=CCn1c(SCC(=O)Nc2ccccc2C)nc2sc(C)c(C)c2c1=O	-1.8	12.1	24.0*	9.0	-6.5	-2.9	-0.4	5.7
N/C(=N\OC(=O)Nc1ccccc1)c1ncc([N+](=O)[O-])s1	-0.9	1.1	-0.7	-16.0	11.4	5.8	.	.
CCCCc1c(-c2ccccc2OC)ncn1Cc1cccc(F)c1F	.	3.4	.	13.8	.	.	.	.
O=C(CCN1CCN(c2ccccc2)CC1)Nc1ccc2c(c1)OCO2	12.6	3.3	-1.2	2.7	-3.5	10.0	.	.
CCc1ccc(C(O)c2ncc(-c3ccc4ccccc4c3)[nH]2)cc1 (centres undefined)	8.9	8.8	17.3*	6.8	.	9.6	6.8	8.5
Cc1ccc(NC(=O)C2C3/C=C\CCCCC32)cc1C (centres undefined)	-2.4	2.5	18.7*	6.3	0.7	-3.5	2.4	5.7
Cn1c(=O)oc2cc(S(=O)(=O)NCc3ccc(F)cc3)ccc21	-3.5	1.8	-2.1	4.1	-68.3	-4.2	.	.
Cc1ccccc1NC(=O)C1C2CCCCC21 (centres undefined)	3.4	-0.2	0.2	-15.3	7.7	7.0	.	.
Cc1ccc(OCCC(=O)Nc2ccccc2C(=O)NC2CC2)cc1	-1.7	0.1	3.9	-30.7	-2.3	9.4	.	.
COc1ccccc1C(CNC(=O)c1cccc(S(=O)(=O)Nc2ccc(F)cc2)c1)N1CCCC1 (centres undefined)	-3.4	28.6	-1.0	12.3	2.3	2.2	.	.
CN(CC(=O)Nc1ccccc1C(F)(F)F)C(=O)c1ccc2c(=O)n3c(nc2c1)CCC3	-2.8	3.2	-0.1	-10.3	-3.5	-8.3	.	.
CCc1ccc(C(O)c2ncc(-c3cccc(C(F)(F)F)c3)[nH]2)cc1 (centres undefined)	-2.2	16.3	12.8*	-30.2	.	7.7	10.5*	9.1
CC(C)CN1CCC1(C)C(=O)Nc1cc(-c2ccccc2)nn1C (centres undefined)	-9.8	-0.1	1.3	-29.1	.	-2.9	.	.
CC(C)c1nnc(NC(=O)CCS(=O)(=O)Cc2ccccc2)s1	4.8	3.3	1.0	10.3	7.3	-7.2	.	.
O=C(NCCC1=CCCCC1)c1cc(S(=O)(=O)N2CCOCC2)c(Cl)cc1Cl	3.5	3.0	10.1*	-13.9	-7.4	5.2	0.1	4.7
Clc1ccc(-c2csc(N/N=C\c3cccnc3)n2)cc1	-3.1	12.9	11.3*	10.7	1.6	17.2	-0.3	5.4
O=c1[nH]c(CSc2nc(-c3ccc(F)cc3)cs2)nc2ccccc12	1.8	3.5	9.6*	14.4	-12.2	-27.1	1.5	3.8
N#Cc1ccccc1NC(=O)COc1ccccc1C(=O)Nc1ccccc1	-1.1	13.0	0.0	48.4	4.6	1.2	.	.
SMILES	HTR2A ag	TAAR1 ag	MC4R barr agon	TAAR1 antag	Beta2AR agonist	MC4R antagonist	MC4R barr ag	MOR-DOR barr ag
CC(C)C[C@H](NC(=O)[C@@H]1Cc2ccccc2CN1)C(=O)Nc1ccc(C(C)C)cc1	-1.9	5.9	-1.2	5.7	1.6	9.7	.	.
COc1ccc(C2=NOC(C(=O)NCc3ccccn3)C2)cc1 (centres undefined)	4.8	1.1	-0.5	7.7	-8.1	-4.2	.	.
Cc1[nH]c2ccccc2c1C(=O)CSc1ccc(Cl)cc1	-0.6	10.3	11.7*	39.5	-8.5	-11.3	2.9	5.9
COC(=O)CCCN1C(=O)NC(c2ccc(-c3ccccc3)cc2)C(C(=O)OCc2ccccc2)=C1C (centres undefined)	-2.0	4.5	11.6*	-20.5	1.1	6.3	12.3*	2.9
CC1(C(=O)O)CCN1C(=O)c1cccnc1Oc1ccccc1 (centres undefined)	0.0	-0.4	3.5	8.7	.	14.9	.	.
CC(=O)Nc1cc(-c2ccc(F)cc2)cn2c(-c3ccc(F)cc3)cnc12	4.8	1.1	24.6*	33.0	.	0.4	14.6*	5.7
CCOc1ccc(S(=O)(=O)N2CCN(C(=O)c3ccncc3)CC2)cc1	5.8	-0.4	-2.5	-2.0	-3.5	-5.5	.	.
OCCN1CCN(c2nc(-c3ccccc3)nc3c2oc2ccccc23)CC1	-7.5	4.9	22.9*	0.0	19.1	2.4	15.3*	11.0

Screening data (PubChem)
